# In ChEMBL document CHEMBL1795276, “Synthesis and biological testing of novel pyridoisothiazolones as histone acetyltransferase inhibitors” (Bioorg Med Chem, 2011):
# The source made the active and inactive calls. No cut-off for these calls is given here.
# What was measured:
# [1] = target: T1, Histone acetyltransferase KAT2B (Homo sapiens, UniProt Q92831); experiment: Inhibition of histone acetylase activity of human recombinant PCAF expressed in Escherichia coli using biotinylated oligopeptide sequences from histone H4 (2-24) substrate by In-vitro time-resolved fluorescence immunosorbent acetyltransferase assay
# Method in brief: (§1)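 E. coli-expressed His-tagged human PCAF, Ni-NTA purified. Preincubated 10 min at 30 °C with inhibitor (DMSO solution) in HEPES 100 mM pH 7.5 with 0.1% BSA and 0.8% Triton X-100. Substrate was 20 pmol/well biotinylated H4 2–24 on streptavidin wells; 100 µM acetyl-CoA final; incubation steps 1 h at 30 °C. Acetylation read with anti-acetyl-lysine primary antibody and Eu-labelled anti-rabbit secondary, by time-resolved fluorescence at 340/615 nm; IC50 from RFU versus log concentration.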
# Target sequence in this assay (Q92831 whole entry): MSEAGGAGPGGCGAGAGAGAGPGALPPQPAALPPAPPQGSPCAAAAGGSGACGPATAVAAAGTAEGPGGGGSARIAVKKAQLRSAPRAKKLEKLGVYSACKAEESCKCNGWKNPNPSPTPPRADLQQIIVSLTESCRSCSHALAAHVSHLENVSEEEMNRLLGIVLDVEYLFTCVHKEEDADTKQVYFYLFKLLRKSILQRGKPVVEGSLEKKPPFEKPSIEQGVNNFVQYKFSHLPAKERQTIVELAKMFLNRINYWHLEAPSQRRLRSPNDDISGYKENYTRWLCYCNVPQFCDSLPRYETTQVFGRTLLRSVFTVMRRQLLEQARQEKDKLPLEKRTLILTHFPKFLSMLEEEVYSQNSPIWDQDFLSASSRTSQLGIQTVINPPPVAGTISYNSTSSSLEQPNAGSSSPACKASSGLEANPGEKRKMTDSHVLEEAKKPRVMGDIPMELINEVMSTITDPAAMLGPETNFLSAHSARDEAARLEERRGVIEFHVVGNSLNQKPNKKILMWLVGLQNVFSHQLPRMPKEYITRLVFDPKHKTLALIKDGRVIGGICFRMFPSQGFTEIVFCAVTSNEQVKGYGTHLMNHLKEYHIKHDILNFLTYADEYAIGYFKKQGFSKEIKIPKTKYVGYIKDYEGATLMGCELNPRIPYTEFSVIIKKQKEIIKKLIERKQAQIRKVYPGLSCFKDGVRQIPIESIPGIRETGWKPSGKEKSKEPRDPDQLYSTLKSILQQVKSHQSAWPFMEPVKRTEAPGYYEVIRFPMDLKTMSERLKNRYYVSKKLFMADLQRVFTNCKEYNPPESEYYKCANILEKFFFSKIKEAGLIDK
# [2] = target: T1, Histone acetyltransferase KAT2B; experiment: Inhibition of histone acetylase activity of human recombinant PCAF expressed in Escherichia coli using biotinylated oligopeptide sequences from histone H3 (1-21) substrate by In-vitro time-resolved fluorescence immunosorbent acetyltransferase assay
# Method in brief: (§2)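 His-tagged human PCAF from E. coli (IPTG induction at 18 °C overnight), purified on Ni-NTA and stored at pH 6.0. Enzyme was preincubated with inhibitor in DMSO for 10 min at 30 °C in HAT buffer pH 7.5 (0.1% BSA, 0.8% Triton X-100, 100 mM HEPES). Reaction on 20 pmol/well biotinylated H3 1–21 bound to a streptavidin plate, with 100 µM acetyl-CoA final, 1 h at 30 °C. Detection with anti-acetylhistone H3 antibody, then Eu-labelled secondary antibody; time-resolved fluorescence at 340/615 nm. IC50 from RFU plotted against log concentration.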
# Target sequence in this assay (Q92831 whole entry): as above
# HCT-116 [3] = experiment: Growth inhibition of human HCT116 cells at 25 uM by CellTiter-96 Aqueous Non-radioactive cell proliferation assay; format: functional; settings: read-out: GI
# Method in brief: (§3)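 HCT116 cells were grown in high-glucose DMEM with 10% FBS, 2 mM L-glutamine, 1% non-essential amino acids and penicillin-streptomycin, and seeded at 4000/well. After 24 h, compound or DMSO vehicle was added; triplicates per concentration.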
# MCF7 = experiment: Growth inhibition of human MCF7 cells by CellTiter-96 Aqueous Non-radioactive cell proliferation assay; format: functional
# Method in brief: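 MCF-7 cells were grown in RPMI-1640 with 10% FBS, 2 mM L-glutamine and penicillin-streptomycin, and seeded at 5000/well. Compounds or DMSO were added after 24 h; three replicates per concentration.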
# SK-N-SH [4] = experiment: Growth inhibition of human SK-N-SH cells by CellTiter-96 Aqueous Non-radioactive cell proliferation assay; format: functional
# Method in brief: (§4)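 SK-N-SH neuroblastoma cells were grown in low-glucose DMEM with 10% FBS, 2 mM L-glutamine and 1% penicillin-streptomycin, and seeded at 5000/well. Compound or DMSO vehicle was added after 24 h, in triplicate.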
# [5] = target: T1, Histone acetyltransferase KAT2B; experiment: Inhibition of histone acetylase activity of human recombinant PCAF expressed in Escherichia coli at 50 uM using biotinylated oligopeptide sequences from histone H3 (1-21) substrate by In-vitro time-resolved fluorescence immunosorbent acetyltransferase assay; method in brief: as §2
# Target sequence in this assay (Q92831 whole entry, looked up): as the sequence (Q92831 whole entry) above
# SK-N-SH [6] = experiment: Growth inhibition of human SK-N-SH cells at 25 uM by CellTiter-96 Aqueous Non-radioactive cell proliferation assay; format: functional; settings: read-out: GI; method in brief: as §4
# [7] = target: T1, Histone acetyltransferase KAT2B; experiment: Inhibition of histone acetylase activity of human recombinant PCAF expressed in Escherichia coli at 10 uM using biotinylated oligopeptide sequences from histone H3 (1-21) substrate by In-vitro time-resolved fluorescence immunosorbent acetyltransferase assay; method in brief: as §2
# Target sequence in this assay (Q92831 whole entry, looked up): as the sequence (Q92831 whole entry) above
# HCT-116 [8] = experiment: Growth inhibition of human HCT116 cells by CellTiter-96 Aqueous Non-radioactive cell proliferation assay; format: functional; method in brief: as §3
# [9] = target: T1, Histone acetyltransferase KAT2B; experiment: Inhibition of histone acetylase activity of human recombinant PCAF expressed in Escherichia coli using biotinylated oligopeptide sequences from histone H3 (1-21) substrate in presence of 1 mmol/L DTT by In-vitro time-resolved fluorescence immunosorbent acetyltransferase assay
# Target sequence in this assay (Q92831 whole entry, looked up): as the sequence (Q92831 whole entry) above
# [10] = target: T1, Histone acetyltransferase KAT2B; experiment: Inhibition of histone acetylase activity of human recombinant PCAF expressed in Escherichia coli at 50 uM using biotinylated oligopeptide sequences from histone H4 (2-24) substrate by In-vitro time-resolved fluorescence immunosorbent acetyltransferase assay; method in brief: as §1
# Target sequence in this assay (Q92831 whole entry, looked up): as the sequence (Q92831 whole entry) above
# SK-N-SH [11] = experiment: Growth inhibition of human SK-N-SH cells at 40 uM by CellTiter-96 Aqueous Non-radioactive cell proliferation assay; format: functional; settings: read-out: GI; method in brief: as §4
# HCT-116 [12] = experiment: Growth inhibition of human HCT116 cells at 40 uM by CellTiter-96 Aqueous Non-radioactive cell proliferation assay; format: functional; settings: read-out: GI; method in brief: as §3
# SK-N-SH [13] = experiment: Growth inhibition of human SK-N-SH cells at 20 uM by CellTiter-96 Aqueous Non-radioactive cell proliferation assay; format: functional; settings: read-out: GI; method in brief: as §4
# HCT-116 [14] = experiment: Growth inhibition of human HCT116 cells at 20 uM by CellTiter-96 Aqueous Non-radioactive cell proliferation assay; format: functional; settings: read-out: GI; method in brief: as §3
# SK-N-SH [15] = experiment: Growth inhibition of human SK-N-SH cells at 10 uM by CellTiter-96 Aqueous Non-radioactive cell proliferation assay; format: functional; settings: read-out: GI; method in brief: as §4
# SK-N-SH [16] = experiment: Growth inhibition of human SK-N-SH cells at 5 to 25 uM incubated for 6 to 72 hrs by CellTiter-96 Aqueous Non-radioactive cell proliferation assay; format: functional, cell-based
# Method in brief: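 Time course in SK-N-SH cells (5000/well, low-glucose DMEM with 10% FBS). Compound at 5, 10 or 25 µM was added 24 h after seeding, and growth was followed up to 72 h of incubation by CellTiter 96 AQueous absorbance, relative to DMSO control.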
# [17] = target: T1, Histone acetyltransferase KAT2B; experiment: Inhibition of histone acetylase activity of human recombinant PCAF expressed in Escherichia coli at 200 uM using biotinylated oligopeptide sequences from histone H4 (2-24) substrate by In-vitro time-resolved fluorescence immunosorbent acetyltransferase assay; method in brief: as §1
# Target sequence in this assay (Q92831 whole entry, looked up): as the sequence (Q92831 whole entry) above
# [18] = target: T1, Histone acetyltransferase KAT2B; experiment: Inhibition of histone acetylase activity of human recombinant PCAF expressed in Escherichia coli at 300 uM using biotinylated oligopeptide sequences from histone H3 (1-21) substrate by In-vitro time-resolved fluorescence immunosorbent acetyltransferase assay; method in brief: as §2
# Target sequence in this assay (Q92831 whole entry, looked up): as the sequence (Q92831 whole entry) above
# SK-N-SH [19] = experiment: Growth inhibition of human SK-N-SH cells at 100 uM by CellTiter-96 Aqueous Non-radioactive cell proliferation assay; format: functional; settings: read-out: GI; method in brief: as §4
# HCT-116 [20] = experiment: Growth inhibition of human HCT116 cells at 100 uM by CellTiter-96 Aqueous Non-radioactive cell proliferation assay; format: functional; settings: read-out: GI; method in brief: as §3
# [21] = target: T1, Histone acetyltransferase KAT2B; experiment: Inhibition of histone acetylase activity of human recombinant PCAF expressed in Escherichia coli at 25 uM using biotinylated oligopeptide sequences from histone H3 (1-21) substrate by In-vitro time-resolved fluorescence immunosorbent acetyltransferase assay; method in brief: as §2
SMILES,IC50 [2],inhibition of growth at 25 µM (HCT-116 [3]),GI50 (SK-N-SH [4]),further results
O=c1c2cccnc2sn1Cc1ccc(C(F)(F)F)cc1,130 µM,38%,0.48 µM,IC50 [1]: 25.5 µM; GI50 (MCF7): 30.2 µM
O=c1c2cccnc2sn1Cc1ccccc1,23 µM,,,
Oc1nsc2ncccc12,,,,inhibition [5]: 17%
Cc1cnc2sn(-c3ccc(Br)cc3)c(=O)c2c1,2.99 µM,< 5%,21.3 µM,
O=c1c2cc([N+](=O)[O-])cnc2sn1-c1ccc(Oc2ccccc2)cc1,,< 10%,,inhibition of growth at 25 µM (SK-N-SH [6]): < 5%; inhibition [7]: 48%
O=c1c2cccnc2sn1Cc1ccc(F)cc1,86.3 µM,,,
O=c1c2cccnc2sn1-c1ccc(Br)cc1,4.43 µM,,,
COc1ccc(-n2sc3ncc(C)cc3c2=O)cc1,6.51 µM,40%,12.2 µM,
CCCCc1ccc(-n2sc3ncccc3c2=O)cc1,15.9 µM,21%,8.93 µM,
COc1cccc(-n2sc3ncccc3c2=O)c1,5.03 µM,,,
O=c1c2cccnc2sn1Cc1ccc(F)c(F)c1,101 µM,,,
O=c1c2cccnc2sn1Cc1ccc(Cl)c(Cl)c1,6.94 µM,,9.53 µM,GI50 (HCT-116 [8]): 15.8 µM
COc1ccc(-n2sc3ncc([N+](=O)[O-])cc3c2=O)cc1,3.42 µM,,,IC50 [1]: 1.83 µM; inhibition [9]: inactive
O=c1c2cccnc2[s+]([O-])n1Cc1ccc(Cl)c(Cl)c1 (stereo not given),,,,inhibition [5]: 11%
O=c1c2ccc([N+](=O)[O-])cc2sn1Cc1ccccc1,7.66 µM,,,IC50 [1]: 51.3 µM
O=c1c2cccnc2sn1-c1ccc(F)c(F)c1,5.9 µM,,,
O=c1c2cccnc2sn1-c1ccc([N+](=O)[O-])cc1,4.1 µM,,,IC50 [1]: 2.99 µM
Cc1cnc2sn(-c3ccc(Oc4ccccc4)cc3)c(=O)c2c1,12.9 µM,29%,,inhibition of growth at 25 µM (SK-N-SH [6]): 32%
Cc1ccc(-n2sc3ncccc3c2=O)cc1,4.63 µM,20%,6.2 µM,inhibition [10]: 75%
COc1ccc(-n2sc3ncccc3c2=O)cc1,5.71 µM,29%,19.2 µM,

SMILES,IC50 [2],inhibition of growth at 25 µM (HCT-116 [3]),GI50 (SK-N-SH [4]),further results
O=C(Cn1sc2cc(F)ccc2c1=O)Nc1nc(-c2ccccc2)cs1,,,,inhibition [5]: 21%; inhibition of growth at 40 µM (SK-N-SH [11]): < 5%; inhibition of growth at 40 µM (HCT-116 [12]): < 5%
O=c1c2cccnc2sn1-c1ccc(Cl)c(Cl)c1,4.57 µM,,,inhibition [10]: 91%; inhibition of growth at 20 µM (SK-N-SH [13]): 37%; inhibition of growth at 20 µM (HCT-116 [14]): 56%
Cc1cc(C)c2c(=O)n(CC(=O)Nc3ccc(Cl)cc3)sc2n1,,,22.1 µM,inhibition [5]: 38%; GI50 (HCT-116 [8]): 35.8 µM
O=c1ccsn1-c1ccc(Cl)c([N+](=O)[O-])c1,4.8 µM,,23.2 µM,
COc1cccc(Cn2sc3ncccc3c2=O)c1,22.2 µM,42%,,inhibition of growth at 10 µM (SK-N-SH [15]): 26%
O=c1c2cc([N+](=O)[O-])cnc2sn1-c1ccc(Br)cc1,4.91 µM,,53.5 µM,IC50 [1]: 0.86 µM; GI50 (MCF7): 44.2 µM
O=c1c2cccnc2sn1-c1ccc(Cl)cc1,3.53 µM,23%,16.1 µM,inhibition [10]: 87%
O=c1c2cccnc2sn1-c1ccc(F)cc1,1.64 µM,28%,10.3 µM,IC50 [1]: 0.72 µM; GI50 (MCF7): 37.2 µM; growth inhibition (GI) (SK-N-SH [16]): Dose-dependent effect
C=C(C)C(C(=O)OC)n1scc(NCc2ccccc2)c1=O (stereo not given),,,,inhibition [17]: 20%; inhibition [18]: 48%
Cc1ccc(-n2sc3cc(F)ccc3c2=O)cc1,3.69 µM,,,inhibition of growth at 100 µM (SK-N-SH [19]): 35%; inhibition of growth at 100 µM (HCT-116 [20]): 49%
CCCCc1ccc(-n2sc3ncc(-c4ccccc4)cc3c2=O)cc1,,33%,,inhibition [21]: 49%; inhibition of growth at 25 µM (SK-N-SH [6]): 55%
O=C1c2cccnc2S(=O)(=O)N1Cc1ccc(Cl)c(Cl)c1,,,,inhibition [5]: 6%
Cc1ccc(Cn2sc3ncccc3c2=O)cc1,27.9 µM,79%,,inhibition of growth at 10 µM (SK-N-SH [15]): 31%
Cc1cc(C)c2c(=O)n(CC(=O)Nc3ccc(F)cc3C)sc2n1,,,25.7 µM,inhibition [5]: 48%; GI50 (HCT-116 [8]): 22.6 µM
O=c1c2cccnc2sn1Cc1ccc(Cl)cc1,17.5 µM,97%,,inhibition of growth at 10 µM (SK-N-SH [15]): 20%
Cc1cnc2sn(-c3ccc([N+](=O)[O-])cc3)c(=O)c2c1,15.3 µM,,,IC50 [1]: 2.72 µM
O=c1c2cc([N+](=O)[O-])cnc2sn1-c1ccc([N+](=O)[O-])cc1,11.8 µM,,,IC50 [1]: 15.8 µM
O=c1c2ccccc2sn1-c1nc2ccccc2s1,,,,inhibition [5]: 46%
O=c1c2cccnc2sn1-c1ccccc1,7.85 µM,,,inhibition [10]: 88%
O=C1/C(=C/c2ccc3c(c2)OCO3)C(=S)SN1Cc1ccco1,,,,inhibition [21]: < 5%
